Consider 2 molecules from ChEMBL document CHEMBL1124794, “Synthesis, chemistry, and antineoplastic activity of alpha-halopyridinium salts: potential pyridone prodrugs of acylated vinylogous carbinolamine tumor inhibitors” (J Med Chem, 1990).

The nature of series [1]: Effect of pH on carbamate hydrolysis in 0.05 M buffer concentration at the pH 5.0, 25 degree C. Type of series: ADME. Put shortly: (§1)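 Bis-carbamate in acetonitrile–water (1:1; buffer added to a 0.5 mg/mL acetonitrile solution), 0.05 M buffer, ionic strength 0.136 (KCl), 25 ± 0.1 °C. Buffers: phosphate pH 2.0; citrate pH 3.0–3.5; succinate pH 4.0; acetate pH 5.0; phosphate pH 6.0–8.0; borate pH 9.0; carbonate pH 10.0. HPLC bis-carbamate peak-area loss, ln(area0/areat) vs time slope = kobs. Duplicates averaged.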

The nature of series [2]: Effect of phosphate buffer on carbamate hydrolysis in acetonitrile-water at the concentration of 0.01 M on pH 3.0, 25 degree C. Conditions: in the assay text read “citrate buffer” for “phosphate buffer”. Type of series: ADME. Put shortly: (§2)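 Bis-carbamate in acetonitrile–water (1:1), 25 ± 0.1 °C. Citrate buffer at pH 3.0 or phosphate buffer at pH 7.4, at 0.01, 0.025 or 0.05 M, ionic strength 0.136 (KCl). Kinetics followed by HPLC as the decrease in bis-carbamate peak area. The regression slope of ln(area0/areat) vs time gave pseudo-first-order kobs. Duplicates averaged.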

The nature of series [3]: Effect of phosphate buffer on carbamate hydrolysis in acetonitrile-water at the concentration of 0.025 M on pH 3.0, 25 degree C. Format: ADME. The following applies: in the assay text read “citrate buffer” for “phosphate buffer”. Put shortly: as §2
The nature of series [4]: Half life at the concentration of 0.025 M. Format: ADME.
Series [5] is described as follows: Half life at the pH 2.0. Type of series: ADME. Conditions: buffer. Put shortly:
as §1

For series [6], the system named is L1210. Description: In vivo activity against murine L1210 tumor system at the dose of 21.6 mg/kg, activity expressed as KE. Type of series: functional, Mus musculus. The gist of the method: (§3)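 L1210 lymphocytic leukemia: ascitic fluid with ca. 10^6 cells injected ip into CD2F1 mice. Dosing started 24 h after inoculation and was repeated daily for five doses in total, from solutions or suspensions made fresh each day. Toxicity day survivors were scored on day 5. Body weight difference is day 5 minus day 1. %T/C is based on median survival time versus controls.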

Series [7] deals with L1210. Nature of the series: In vivo activity against murine L1210 tumor system at the dose of 166.7 mg/kg, activity expressed as body weight difference; T-C. Format: functional, Mus musculus. Put shortly:
as §3

In series [8] the test system is L1210. Nature of the series: In vivo activity against murine L1210 tumor system at the dose of mg/kg, activity expressed as %T/C. Format: functional, Mus musculus. The gist of the method: as §3
The subject of series [9] is L1210. Nature of the series: In vivo activity against murine L1210 tumor system at the dose of 100 mg/kg, activity expressed as TDS; 6/6. Format: functional, Mus musculus. The gist of the method:
as §3

The test system of series [10] is L1210. Nature of the series: In vivo activity against murine L1210 tumor system at the dose of 36 mg/kg, activity expressed as TDS; 6/6. Type of series: functional, Mus musculus. The gist of the method: as §3
Series [11] in a line: In vivo activity against murine M5076 tumor system at the dose of 21.6 mg/kg, activity expressed as body weight difference; T-C. Format: functional, Mus musculus. Put shortly:
(§4)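 M5076: ascitic fluid with ca. 10^6 cells inoculated ip into CD2F1 mice. Dosing started 24 h after inoculation and was then given every 4 days for four doses in total, from solutions or suspensions made fresh each day. Toxicity day survivors were scored on day 5. Body weight difference is day 14 minus day 1. %T/C is based on median survival time versus controls.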

A short description of series [12]: In vivo activity against murine M5076 tumor system at the dose of 60 mg/kg, activity expressed as body weight difference; T-C. Format: functional, Mus musculus.
Series [13] relates to P388. Description: In vivo activity against P388 Lymphocytic Leukemia in CD2F1 mice at the dose of 100 mg/kg, activity expressed as body weight difference; T-C. Type of series: functional, Mus musculus. Put shortly: (§5)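 CD2F1 mice were inoculated with ascitic fluid holding ca. 10^6 P388 cells. Drug was given daily from 24 h after inoculation, from solutions or suspensions made fresh each day, some as a saline suspension. TDS is survivors/initial animals on day 5. BWD is body weight on day 5 minus day 1. %T/C compares median survival of treated and control mice.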

Series [14] concerns P388. Nature of the series: In vivo activity against P388 Lymphocytic Leukemia in CD2F1 mice at the dose of 25 mg/kg, activity expressed as body weight difference; T-C. Format: functional, Mus musculus. The gist of the method:
as §5

Series [15] deals with P388. Description: In vivo activity against P388 Lymphocytic Leukemia in CD2F1 mice at the dose of 50 mg/kg, activity expressed as body weight difference; T-C. Type of series: functional, Mus musculus. The gist of the method: as §5
For series [16], the system named is P388. Description: In vivo activity against P388 Lymphocytic Leukemia in CD2F1 mice at the dose of 200 mg/kg, activity expressed as TDS; 6/6. Format: functional, Mus musculus. Put shortly:
as §5

The subject of series [17] is P388. Description: In vivo activity against P388 Lymphocytic Leukemia in CD2F1 mice at the dose of 100 mg/kg, activity expressed as KE. Format: functional, Mus musculus.
Series [18] concerns P388. Description: In vivo activity against P388 Lymphocytic Leukemia in CD2F1 mice at the dose of 100 mg/kg, activity expressed as % T/C. Format: functional, Mus musculus. Put shortly:
as §5

Series [19] can be described thus: Effect of pH on the hydrolysis of pyridinium Moity in 0.05 M buffer concentration at the pH 6.0. Format: ADME. The gist of the method:
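Pyridinium salt in 0.05 M phosphate buffer, pH 6.0–8.0 (set by pH meter), ionic strength 0.25 M, 25 °C. Decrease in the pyridinium UV absorbance maximum followed over time to give pseudo-first-order kobs and half-life.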

A short description of series [20]: Effect of phosphate buffer on the hydrolysis of alpha Fluoropyridinium Moity at the concentration of 0.05M, pH 8.0,25degree C. Type of series: ADME. Put shortly:
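α-Fluoropyridinium hydrolysis to pyridone in phosphate buffer at 0.02, 0.05 or 0.10 M, pH 6.5 or 8.0, ionic strength […] °C. Pyridinium UV absorbance maximum followed with time to give pseudo-first-order kobs and half-life.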

Series [21] is described as follows: Effect of Ionic strength (0.50 M NaCl)on the hydrolysis of pyridinium Moity in 0.02 M buffer concentration, pH 7.4,25 degree C. Format: ADME. Put shortly: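 Pyridinium salt in 0.02 M phosphate buffer, pH 7.4, 25 °C, with NaCl varied 0.10–1.0 M. Loss of the pyridinium chromophore's UV absorbance maximum (conversion to pyridone) followed over time. Pseudo-first-order kobs and half-life derived from that decay.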

Series [22] has as its system MX1. Nature of the series: In vivo activity against murine MX-1 tumor system at the dose of 37.5 mg/kg, activity expressed as body weight difference. Format: functional, Mus musculus.
Series [23] deals with MX1. Nature of the series: In vivo activity against murine MX-1 tumor system at the dose of 75 mg/kg, activity expressed as body weight difference. Format: functional, Mus musculus.
Series [24] relates to MX1. Description: In vivo activity against murine MX-1 tumor system at the dose of 37.5 mg/kg, activity expressed as TDS; 4/6. Format: functional, Mus musculus.
A short description of series [25]: In vivo activity against murine M5076 tumor system at the dose of 25 mg/kg, activity expressed as %T/C. Format: functional, Mus musculus. Put shortly:
as §4

A short description of series [26]: In vivo activity against murine M5076 tumor system at the dose of 100 mg/kg, activity expressed as TDS; 6/10. Type of series: functional, Mus musculus. Put shortly: as §4
Series [27] in a line: In vivo activity against murine M5076 tumor system at the dose of 25 mg/kg, activity expressed as TDS; 10/10. Type of series: functional, Mus musculus. Put shortly: as §4
The subject of series [28] is L1210. Nature of the series: In vivo activity against murine L1210 tumor system at the dose of 25 mg/kg, activity expressed as TDS; 6/6. Type of series: functional, Mus musculus. Put shortly: as §3
Series [29] relates to L1210. Description: In vivo activity against murine L1210 tumor system at the dose of 50 mg/kg, activity expressed as TDS; 5/6. Format: functional, Mus musculus. Put shortly: as §3
Series [30] has as its system P388. Nature of the series: In vivo activity against P388 Lymphocytic Leukemia in CD2F1 mice at the dose of 25 mg/kg, activity expressed as body weight difference. Type of series: functional, Mus musculus. The gist of the method:
as §5

Turning to `CC(C)NC(=O)OCc1c(COC(=O)NC(C)C)c(-c2ccn(C)c(=O)c2)n2c1CCC2`, the results for the K obs in [1], in series [2] and in series [3] were 0.0139 min⁻¹, 0.0349 min⁻¹ and 0.0342 min⁻¹, respectively. For the same molecule, the figures for the half-life in [4] and in [5] were 20.3 min and 2.11 min, respectively. Besides, the KE in the series on L1210 [6] was -0.86; with P388 [17], 0.69. Also, the BWD in the series with L1210 [7] is -3.8 g; in series [11], 1.7 g; in series [12], 0.9 g; in the series on P388 [13] it was -1.8 g; with P388 [14], -0.6 g; with P388 [15], -0.6 g. Also, the T/C (commonly the ratio of treated to control) stood at 135% with L1210 [8] and 148% with P388 [18]. Besides, the TDS in the series on L1210 [9], with L1210 [10] and with P388 [16] was 6 each time.

In the case of `CC(C)NC(=O)OCc1c(COC(=O)NC(C)C)c(-c2cc[n+](C)c(F)c2)n2c1CCC2.[I-]`, the K obs in series [19] worked out at 0.0044 min⁻¹; in series [20], 0.02 min⁻¹; in series [21], 0.011 min⁻¹. Besides, the BWD in the series on MX1 [22] is reported as 0.3 g; in the series on MX1 [23], 0.2 g; with P388 [30] it was -1 g. Besides, the TDS with MX1 [24] turned out to be 4; in [26], 6; in series [27] it was 10; in the series with L1210 [28], 6; in the series with L1210 [29] it was 5. The T/C in [25] was 104%.
